Measured values published in ChEMBL document CHEMBL1914423, “New imidazo[2,1-b]thiazole derivatives: synthesis, in vitro anticancer evaluation, and in silico studies” (Eur J Med Chem, 2011).

How the values were obtained:
Assay type in all cases: functional
MOLT-4 = experiment: Anticancer activity against human MOLT4 cells after 48 hrs by SRB assay; settings: MOLT-4, 48 h
RPMI-8226 = experiment: Anticancer activity against human RPMI8226 cells after 48 hrs by SRB assay; settings: RPMI-8226, 48 h
A549 = experiment: Anticancer activity against human A549 cells after 48 hrs by SRB assay; settings: A549, 48 h
Summary of the method: (§1)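 NCI five-dose screen. Cells in RPMI 1640 with 5% FBS and 2 mM L-glutamine, seeded at 5000–40,000 cells/well according to doubling time, then pre-incubated 24 h at 37 °C in 5% CO2. Drugs dissolved in DMSO, five concentrations by 10-fold or 1/2-log dilution. Cells fixed with TCA, SRB-stained, A515 read. IC50 solved from [(Ti−Tz)/(C−Tz)]×100 = 50.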

HOP-62 = experiment: Anticancer activity against human HOP62 cells after 48 hrs by SRB assay; settings: HOP-62, 48 h; summary of the method: as §1
NCI-H226 = experiment: Anticancer activity against human NCI-H226 cells after 48 hrs by SRB assay; settings: NCI-H226, 48 h
NCI-H23 = experiment: Anticancer activity against human NCI-H23 cells after 48 hrs by SRB assay; settings: NCI-H23, 48 h
NCI-H460 = experiment: Anticancer activity against human NCI-H460 cells after 48 hrs by SRB assay; settings: NCI-H460, 48 h
HCT-116 = experiment: Anticancer activity against human HCT116 cells after 48 hrs by SRB assay; settings: HCT-116, 48 h; summary of the method: as §1
SF-539 = experiment: Anticancer activity against human SF539 cells after 48 hrs by SRB assay; settings: SF-539, 48 h
SNB-19 = experiment: Anticancer activity against human SNB19 cells after 48 hrs by SRB assay; settings: SNB-19, 48 h
SNB-75 = experiment: Anticancer activity against human SNB75 cells after 48 hrs by SRB assay; settings: SNB-75, 48 h
M14 = experiment: Anticancer activity against human M14 cells after 48 hrs by SRB assay; settings: M14, 48 h; summary of the method: as §1
MDA-MB-435 = experiment: Anticancer activity against human MDA-MB-435 cells after 48 hrs by SRB assay; settings: MDA-MB-435, 48 h; summary of the method: as §1
SK-MEL-28 = experiment: Anticancer activity against human SK-MEL-28 cells after 48 hrs by SRB assay; settings: SK-MEL-28, 48 h
SK-MEL-5 = experiment: Anticancer activity against human SK-MEL-5 cells after 48 hrs by SRB assay; settings: SK-MEL-5, 48 h
UACC-257 = experiment: Anticancer activity against human UACC257 cells after 48 hrs by SRB assay; settings: UACC-257, 48 h
Summary of the method: (§2)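 NCI-60 five-dose mode: cells in RPMI 1640 with 5% FBS and 2 mM glutamine, plated at 5000–40,000 cells/well, and preincubated 24 h, with time-zero plates TCA-fixed. Drug given at five concentrations (10-fold or ½-log serial dilutions). Cold TCA fixation 60 min at 4 °C, SRB stain, Tris solubilization, A515. IC50 taken where [(Ti−Tz)/(C−Tz)]×100 = 50.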

UACC-62 = experiment: Anticancer activity against human UACC62 cells after 48 hrs by SRB assay; settings: UACC-62, 48 h; summary of the method: as §2
NCI/ADR-RES = experiment: Anticancer activity against human NCI/ADR-RES cells after 48 hrs by SRB assay
ACHN = experiment: Anticancer activity against human ACHN cells after 48 hrs by SRB assay; summary of the method: as §1
RXF 393 = experiment: Anticancer activity against human RXF393 cells after 48 hrs by SRB assay; settings: RXF 393, 48 h
SN12C = experiment: Anticancer activity against human SN12C cells after 48 hrs by SRB assay
TK-10 = experiment: Anticancer activity against human TK10 cells after 48 hrs by SRB assay; settings: TK-10, 48 h; summary of the method: as §2
UO-31 = experiment: Anticancer activity against human UO31 cells after 48 hrs by SRB assay; settings: UO-31, 48 h; summary of the method: as §2
PC-3 = experiment: Anticancer activity against human PC3 cells after 48 hrs by SRB assay; settings: PC-3, 48 h
MCF7 = experiment: Anticancer activity against human MCF7 cells after 48 hrs by SRB assay; settings: MCF7, 48 h; summary of the method: as §1
MDA-MB-231 = experiment: Anticancer activity against human MDA-MB-231 cells after 48 hrs by SRB assay; settings: MDA-MB-231, 48 h; summary of the method: as §1
[1] = Anticancer activity against human Hs 578T cells after 48 hrs by SRB assay; summary of the method: as §1
MDA-MB-468 = experiment: Anticancer activity against human MDA-MB-468 cells after 48 hrs by SRB assay; settings: MDA-MB-468, 48 h
[2] = read-out: LC50 (the source's name)

O=C(NCCNc1nccc(-c2c(-c3cccc(O)c3)nc3sccn23)n1)c1ccccc1O
GI50 (MOLT-4): 2.97 µM | TGI (MOLT-4): 21.7 µM | CC50 (MOLT-4; [2]): > 100 µM | GI50 (RPMI-8226): 3.55 µM | LC50 (RPMI-8226): > 100 µM | TGI (RPMI-8226): > 100 µM | GI50 (A549): 11 µM | LC50 (concentration giving 50% net tumour cell kill) (A549): > 100 µM | TGI (A549): 49 µM | GI50 (HOP-62): 3.59 µM | LC50 (concentration killing 50% of starting cells) (HOP-62): > 100 µM | TGI (HOP-62): 32.5 µM | GI50 (NCI-H226): 4.61 µM | LC50 (concentration killing 50% of tumour cells) (NCI-H226): > 100 µM | TGI (NCI-H226): 29.6 µM | GI50 (NCI-H23): 11.5 µM | LC50 (50% lethal concentration) (NCI-H23): > 100 µM | TGI (NCI-H23): 67.7 µM | GI50 (NCI-H460): 7.88 µM | LC50 (NCI-H460): > 100 µM | TGI (NCI-H460): 31 µM | GI50 (HCT-116): 5.13 µM | TGI (HCT-116): > 100 µM | CC50 (HCT-116; [2]): > 100 µM | GI50 (SF-539): 11.9 µM | TGI (SF-539): > 100 µM | CC50 (SF-539; [2]): > 100 µM | GI50 (SNB-19): 5.02 µM | TGI (SNB-19): > 100 µM | CC50 (SNB-19; [2]): > 100 µM | GI50 (SNB-75): 2.65 µM | TGI (SNB-75): 20.5 µM | CC50 (SNB-75; [2]): > 100 µM | GI50 (M14): 0.683 µM | TGI (M14): 39 µM | CC50 (M14; [2]): > 100 µM | GI50 (MDA-MB-435): 1.22 µM | TGI (MDA-MB-435): 3.54 µM | CC50 (MDA-MB-435; [2]): 10.6 µM | GI50 (SK-MEL-28): 0.161 µM | TGI (SK-MEL-28): 11.1 µM | CC50 (SK-MEL-28; [2]): 61.2 µM | GI50 (SK-MEL-5): 4.57 µM | TGI (SK-MEL-5): 53.3 µM | CC50 (SK-MEL-5; [2]): > 100 µM | GI50 (UACC-257): 6.41 µM | TGI (UACC-257): 73.6 µM | CC50 (UACC-257; [2]): > 100 µM | GI50 (UACC-62): 8.32 µM | TGI (UACC-62): 96.9 µM | CC50 (UACC-62; [2]): > 100 µM | GI50 (NCI/ADR-RES): 5.05 µM | TGI (NCI/ADR-RES): 68.5 µM | CC50 (NCI/ADR-RES; [2]): > 100 µM | GI50 (ACHN): 3.89 µM | TGI (ACHN): > 100 µM | CC50 (ACHN; [2]): > 100 µM | GI50 (RXF 393): 3.19 µM | TGI (RXF 393): 21.2 µM | CC50 (RXF 393; [2]): > 100 µM | GI50 (SN12C): 2.84 µM | TGI (SN12C): 74.9 µM | CC50 (SN12C; [2]): > 100 µM | GI50 (TK-10): 11.6 µM | TGI (TK-10): 52.2 µM | CC50 (TK-10; [2]): > 100 µM | GI50 (UO-31): 5.68 µM | TGI (UO-31): 19.7 µM | CC50 (UO-31; [2]): 72.8 µM | GI50 (PC-3): 5.15 µM | TGI (PC-3): 77.6 µM | CC50 (PC-3; [2]): > 100 µM | GI50 (MCF7): 4.03 µM | TGI (MCF7): 22.2 µM | CC50 (MCF7; [2]): > 100 µM | GI50 (MDA-MB-231): 2.63 µM | TGI (MDA-MB-231): 62.3 µM | CC50 (MDA-MB-231; [2]): > 100 µM | GI50 [1]: 2.96 µM | TGI [1]: 26.9 µM | CC50 [1, 2]: > 100 µM | GI50 (MDA-MB-468): 2.3 µM | TGI (MDA-MB-468): 18.2 µM | CC50 (MDA-MB-468; [2]): > 100 µM
